Assay results published in ChEMBL document CHEMBL4138168, “Design and synthesis of novel thiobarbituric acid derivatives targeting both wild-type and BRAF-mutated melanoma cells” (Eur J Med Chem, 2018).
The source made the active and inactive calls. No cut-off for these calls is given here.

What was measured:
UACC-903 [1] = test: Induction of apoptosis in human UACC-903 cells harboring BRAF mutant assessed as dead cells level at 25 uM after 24 hrs by AAD dye containing caspase 3/7 activity assay (reference value: 0.06%); assay type: functional
UACC-903 [2] = test: Induction of apoptosis in human UACC-903 cells harboring BRAF mutant assessed as increase in dead cells at 50 uM after 24 hrs by Calcein-AM/ethidium bromide staining-based fluorescence assay (reference value: 3%); assay type: functional
PANC-1 = test: Antiproliferative activity against human PANC1 cells after 48 hrs by MTT assay; assay type: functional, cell-based; settings: PANC-1, 48 h
Summary of the method: (§1)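 3,000 cells per well, grown at 37 °C (DMEM with 10% FBS and penicillin/streptomycin; HCT116 in McCoy's 5A). Cells exposed in triplicate to 0.5–25 μM compound for 48 h. MTT (5 mg/mL PBS stock) added for 3 h, formazan dissolved in DMSO, OD read at 570 nm minus 630 nm background. IC50 from non-linear regression of two independent experiments.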

UACC-903 [3] = test: Induction of apoptosis in human UACC-903 cells harboring BRAF mutant assessed as live cells level at 5 uM after 24 hrs by AAD dye containing caspase 3/7 activity assay (reference value: 90.06%); assay type: functional
UACC-903 [4] = test: Induction of apoptosis in human UACC-903 cells harboring BRAF mutant assessed as dead cells level at 5 uM after 24 hrs by AAD dye containing caspase 3/7 activity assay (reference value: 0.06%); assay type: functional
CHL-1 [5] = test: Induction of apoptosis in human CHL-1 cells harboring wild type BRAF assessed as increase in dead cells at 50 uM after 24 hrs by Calcein-AM/ethidium bromide staining-based fluorescence assay (reference value: 2%); assay type: functional
UACC-903 [6] = test: Induction of apoptosis in human UACC-903 cells harboring BRAF mutant assessed as late apoptotic cells at 5 uM after 24 hrs by Annexin V/7-AAD staining-based assay (reference value: 1.56%); assay type: functional
UACC-903 [7] = test: Induction of apoptosis in human UACC-903 cells harboring BRAF mutant assessed as increase in phosphorylated Bcl-2 level at 5 to 25 uM after 24 hrs by Western blot analysis; assay type: functional, cell-based
Summary of the method: (§2)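 2 × 10^6 cells treated with the indicated concentrations for 24 h. Whole-cell lysates run on SDS-PAGE, transferred to PVDF, probed with antibodies against apoptosis/survival proteins, and detected by enhanced chemiluminescence.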

UACC-903 [8] = test: Induction of apoptosis in human UACC-903 cells harboring BRAF mutant assessed as live cells level at 25 uM after 24 hrs by AAD dye containing caspase 3/7 activity assay (reference value: 90.06%); assay type: functional
[9] = Selectivity ratio of cytotoxicity against human MCF10A cells to IC50 for human UACC-903 cells harboring BRAF mutant; assay type: toxicity, cell-based; settings: MCF10A cells versus UACC-903 cells harboring BRAF mutant
WM 266-4 = test: Antiproliferative activity against human WM266.4 cells after 48 hrs by MTT assay; assay type: functional, cell-based; settings: WM 266-4, 48 h; summary of the method: as §1
MCF7 [10] = test: Antiproliferative activity against human MCF7 cells expressing ER/PR/HER2 after 48 hrs by MTT assay; assay type: functional, cell-based; settings: MCF7, 48 h; summary of the method: as §1
CHL-1 [11] = test: Induction of apoptosis in human CHL-1 cells harboring wild type BRAF assessed as decrease in Bcl-xL level at 5 to 25 uM after 24 hrs by Western blot analysis; assay type: functional, cell-based; summary of the method: as §2
CHL-1 [12] = test: Induction of apoptosis in human CHL-1 cells harboring wild type BRAF assessed as decrease in survivin level at 5 to 25 uM after 24 hrs by Western blot analysis; assay type: functional, cell-based; summary of the method: as §2
[13] = Cytotoxicity against human MCF10A cells assessed as cell viability at 25 uM after 48 hrs by MTT assay relative to control; assay type: cell-based, MCF-10A; settings: read-out: Activity
Summary of the method: (§3)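 MTT viability at a single 25 μM dose, 48 h, 3,000 cells/well. MCF10A normal breast epithelial cells were kept in MEGM mammary epithelial medium; the cancer lines were in DMEM with 10% FBS, 37 °C. OD at 570 nm with 630 nm background, expressed relative to control.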

CHL-1 [14] = test: Antiproliferative activity against human CHL-1 cells harboring wild type BRAF after 48 hrs by MTT assay; assay type: functional, cell-based; settings: CHL-1, 48 h; summary of the method: as §1
[15] = Selectivity ratio of cytotoxicity against human MCF10A cells to cytotoxicity against human MDA-MB-231 cells; assay type: toxicity, cell-based; settings: MCF10A cells versus MDA-MB-231 cells
CHL-1 [16] = test: Induction of apoptosis in human CHL-1 cells harboring wild type BRAF assessed as increase in dead cells at 25 uM after 24 hrs by Calcein-AM/ethidium bromide staining-based fluorescence assay (reference value: 2%); assay type: functional
UACC-903 [17] = test: Induction of apoptosis in human UACC-903 cells harboring BRAF mutant assessed as early apoptotic cells at 25 uM after 24 hrs by Annexin V/7-AAD staining-based assay (reference value: 2.68%); assay type: functional
CHL-1 [18] = test: Induction of apoptosis in human CHL-1 cells harboring wild type BRAF assessed as increase in phosphorylated Bcl-2 level at 5 to 25 uM after 24 hrs by Western blot analysis; assay type: functional, cell-based; summary of the method: as §2
MDA-MB-231 = test: Antiproliferative activity against ER/PR/HER2 deficient human MDA-MB-231 cells after 48 hrs by MTT assay; assay type: functional, cell-based; settings: MDA-MB-231, 48 h; summary of the method: as §1
UACC-903 [19] = test: Induction of apoptosis in human UACC-903 cells harboring BRAF mutant assessed as decrease in survivin level at 5 to 25 uM after 24 hrs by Western blot analysis; assay type: functional, cell-based; summary of the method: as §2
[20] = Antiproliferative activity against human 1205 Lu cells after 48 hrs by MTT assay; assay type: functional, cell-based; summary of the method: as §1
UACC-903 [21] = test: Induction of apoptosis in human UACC-903 cells harboring BRAF mutant assessed as decrease in Bcl-xL level at 5 to 25 uM after 24 hrs by Western blot analysis; assay type: functional, cell-based; summary of the method: as §2
MCF7 [22] = test: Cytotoxicity against human MCF7 cells assessed as cell viability at 25 uM after 48 hrs by MTT assay relative to control; assay type: functional; settings: MCF7, 48 h, read-out: Activity; summary of the method: as §3
HCT-116 = test: Antiproliferative activity against human HCT116 cells after 48 hrs by MTT assay; assay type: functional, cell-based; settings: HCT-116, 48 h; summary of the method: as §1
UACC-903 [23] = test: Induction of apoptosis in human UACC-903 cells harboring BRAF mutant assessed as viable cells at 5 uM after 24 hrs by Annexin V/7-AAD staining-based assay (reference value: 95.64%); assay type: functional; settings: UACC-903, 24 h, read-out: Activity
UACC-903 [24] = test: Induction of apoptosis in human UACC-903 cells harboring BRAF mutant assessed as necrotic cells at 5 uM after 24 hrs by Annexin V/7-AAD staining-based assay (reference value: 0.12%); assay type: functional
[25] = Selectivity ratio of cytotoxicity against human MCF10A cells to cytotoxicity against human MCF7 cells; assay type: toxicity, cell-based; settings: MCF10A cells versus MCF7 cells
[26] = Antiproliferative activity against human A375M cells after 48 hrs by MTT assay; assay type: functional, cell-based; summary of the method: as §1
UACC-903 [27] = test: Induction of apoptosis in human UACC-903 cells harboring BRAF mutant assessed as increase in dead cells at 25 uM after 24 hrs by Calcein-AM/ethidium bromide staining-based fluorescence assay (reference value: 3%); assay type: functional
UACC-903 [28] = test: Induction of apoptosis in human UACC-903 cells harboring BRAF mutant assessed as apoptotic dead cells level at 25 uM after 24 hrs by AAD dye containing caspase 3/7 activity assay (reference value: 3%); assay type: functional

| SMILES | Activity (UACC-903 [1]) | Activity (UACC-903 [2]) | IC50 (PANC-1) | Activity (UACC-903 [3]) | Activity (UACC-903 [4]) | Activity (CHL-1 [5]) | Activity (UACC-903 [6]) | Activity (UACC-903 [7]) | Activity (UACC-903 [8]) | selectivity ratio [9] | IC50 (WM 266-4) | IC50 (MCF7 [10]) | Activity (CHL-1 [11]) | Activity (CHL-1 [12]) | viability at 48 h, 25 µM [13] | IC50 (CHL-1 [14]) | selectivity ratio [15] | Activity (CHL-1 [16]) | Activity (UACC-903 [17]) | Activity (CHL-1 [18]) | other results |
| --- | --- | --- | --- | --- | --- | --- | --- | --- | --- | --- | --- | --- | --- | --- | --- | --- | --- | --- | --- | --- | --- |
| O=C1NC(=S)N(c2ccccc2)C(=O)/C1=C/C=C/c1cccs1 | 0.14% | 45% | 8.3 µM | 87.26% | 0.18% | 40% | 3.18% | Active | 25.7% | 3 | 9.2 µM | 16.5 µM | Active | Active | 60% | 6.5 µM | 2 | 5% | 21.04% | Active | IC50 (MDA-MB-231): 8.3 µM; Activity (UACC-903 [19]): Active; IC50 [20]: 13.5 µM; Activity (UACC-903 [21]): Active; viability at 25 µM (MCF7 [22]): 20 to 30%; IC50 (HCT-116): 2.4 µM; viability at 5 µM (UACC-903 [23]): 92.6%; Activity (UACC-903 [24]): 0.54%; selectivity ratio [25]: 2; IC50 [26]: 14.8 µM; Activity (UACC-903 [27]): 15 - 25%; Activity (UACC-903 [28]): 24.1% |
| O=C1NC(=S)NC(=O)C1=C/C=C/c1cccs1 | 0.58% | 85% | 19.1 µM | 90.28% | 0.32% | 98% | 3.14% | Active | 17.4% | 3 | 7.9 µM | 16.2 µM | Active | Active | 60% | 7.2 µM | 2 | 65% | 30.28% | Active | IC50 (MDA-MB-231): 7.6 µM; Activity (UACC-903 [19]): Active; IC50 [20]: 12.4 µM; Activity (UACC-903 [21]): Active; viability at 25 µM (MCF7 [22]): 20 to 30%; IC50 (HCT-116): 7.7 µM; viability at 5 µM (UACC-903 [23]): 91.3%; Activity (UACC-903 [24]): 0.4%; selectivity ratio [25]: 2; IC50 [26]: 10.6 µM; Activity (UACC-903 [27]): 70%; Activity (UACC-903 [28]): 43.88% |
